Experimental data gathered from unrelated publications.
Lines come from different studies, so protocols differ.
Target: Serine/threonine-protein kinase tousled-like 2 (TLK2, Homo sapiens, UniProt Q86UE8)

The remaining binding of `Nc1ncc2c(n1)-c1c([nH]c3ccc(C#CC4CC4)cc13)CCCC2` is reported as 100% (binding, competition with immobilised ligand; 1 µM).
The remaining binding of `Cc1nc(Cc2cccc(C(F)(F)F)c2)sc1-c1ccc(C(N)=O)nc1` is reported as 82% (cell-free assay, competition with immobilised ligand; 1 µM).
The remaining binding of `COc1cnc(Nc2cccc(S(N)(=O)=O)c2)nc1N1CCN(c2ccccc2)C(=O)C1` is reported as 100% (binding, competition with immobilised ligand; 1 µM).
`CO[C@@H](C)c1c(Nc2ccc([C@H](N(C)C(=O)C3CCS(=O)(=O)CC3)C(F)(F)F)cc2)cnc2cc(Cl)nn12` gave a remaining binding of 92% (cell-free assay, competition with immobilised ligand; 1 µM).
The remaining binding of `O=C(Nc1c[nH]nc1C(=O)NC1CCNCC1)c1cc(F)cc(F)c1` is reported as 98% (binding, competition with immobilised ligand; 1 µM).
`O=C(Nc1cccnn1)N1CCC(=Cc2cccc(Oc3ccc(C(F)(F)F)cn3)c2)CC1` gave a remaining binding of 100% (cell-free assay, competition with immobilised ligand; 1 µM).
`O=C(c1ccc(Nc2ncc(Cl)c(-c3ccc(Cl)s3)n2)cc1)N1CCC(N2CCCC2)CC1` gave a remaining binding of 29% (binding, competition with immobilised ligand; 1 µM).
For `CNC(=O)[C@@H]1CC[C@@H](n2c(-c3ccc4cnccc4c3)nc3ccc(C(=O)NCc4cccc(C(N)=O)c4)cc32)C1`, the remaining binding was 100% (binding, competition with immobilised ligand; 1 µM).
The remaining binding of `CN(C)c1nccc(-c2cnn3ncccc23)n1` is reported as 100% (binding; 1 µM).
With `CCN1CCN(Cc2ccc(C(=O)Nc3ccc(C)c(Oc4ccc5c(c4)CC(=O)N5)c3)cc2C(F)(F)F)CC1` the remaining binding was 94% (binding, competition with immobilised ligand; 1 µM).
`C[C@H]1CCN(c2nccc(-c3cnn4ncccc34)n2)C1` gave a remaining binding of 100% (binding; 1 µM).
With `O=C(c1ccc(Nc2nccc(-c3cc4ccccc4s3)n2)cc1)N1CCC(N2CCCC2)CC1` the remaining binding was 15% (binding, competition with immobilised ligand; 1 µM).
`CN(c1nccc(-c2cnn3ncccc23)n1)C1CC1` has a remaining binding of 100% (binding; 1 µM).
`c1cncc(-c2cccc(Nc3nccc(NC4CCCCC4)n3)c2)c1` has a remaining binding of 100% (binding, competition with immobilised ligand; 10 µM).
For `CN(CCCC(F)(F)F)c1nccc(-c2cnn3ncccc23)n1`, the remaining binding was 100% (binding; 1 µM).
The remaining binding of `O=C(N[C@H]1CCCCC/C=C\C2C[C@@]2(C(=O)O)NC(=O)[C@@H]2C[C@@H](Oc3ccncc3)CN2C1=O)OC1CCCC1` (stereo partly drawn) is reported as 100% (cell-free assay, competition with immobilised ligand; 1 µM).
`O=C(c1ccc(Nc2ncc(Cl)c(-c3cc4ccccc4s3)n2)cc1)N1CCC(N2CCCC2)CC1` has a remaining binding of 26% (binding, competition with immobilised ligand; 1 µM).
The remaining binding of `O=C(NCc1ncc(C(F)(F)F)cc1Cl)c1ccc2c(c1)C1(CCS(=O)(=O)CC1)[C@@H](C1CC1)N2S(=O)(=O)c1ccc(F)cc1` is reported as 100% (cell-free assay, competition with immobilised ligand; 1 µM).
With `c1cnn2ncc(-c3ccnc(N4CCC45COC5)n3)c2c1` the remaining binding was 100% (binding; 1 µM).
The remaining binding of `CC1=C(C#N)[C@@H](c2ccc3[nH]nc(C)c3c2)C(C#N)=C(c2ccc(Cl)cc2)N1` is reported as 100% (cell-free assay, competition with immobilised ligand; 1 µM).
`N[C@H]1CCN(c2nccc(-c3cnn4ncccc34)n2)C1` gave a remaining binding of 100% (binding; 1 µM).
